Results from ChEMBL document CHEMBL1123452, “Synthesis and hypolipidemic activities of 5-thienyl-4-oxazoleacetic acid derivatives” (1986).

Legend:
Rattus norvegicus [1] = organism: Rattus norvegicus; assay: Percent decrease in triglyceride (TG) after 7 days at 0.05 percent in the diet of SD male rats in comparison to control animals; assay type: functional
Method in brief: (§1)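 Normal SD male rats, five per group. Compound mixed into CE-2 powder diet at 50 mg/100 g (mg %), fed ad libitum for 7 days; controls received plain CE-2 powder. Total serum cholesterol measured by the Zak method and triglyceride by the Van Handel method after the feeding period. Activity expressed as percent depression versus the control-group mean. Single experiments.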

Rattus norvegicus [2] = organism: Rattus norvegicus; assay: Percent decrease in serum cholesterol (Cho) after 7 days at 0.05 percent in the diet of SD male rats in comparison to control animals; assay type: functional; method in brief: as §1

CCCCCOC(=O)Cc1nc(-c2ccccc2)oc1-c1ccsc1
Reduction (Rattus norvegicus [1]): 30%
Reduction (Rattus norvegicus [2]): 20%

CCCCCOC(=O)Cc1nc(-c2ccc(F)cc2)oc1-c1ccsc1
Reduction (Rattus norvegicus [1]): 20%
Reduction (Rattus norvegicus [2]): 13%

CCCCCCCCOC(=O)Cc1nc(-c2ccc(F)cc2)oc1-c1ccsc1
Reduction (Rattus norvegicus [1]): 13%
Reduction (Rattus norvegicus [2]): 12%

CCOC(=O)Cc1nc(-c2ccc(Br)cc2)oc1-c1ccc(F)cc1
Reduction (Rattus norvegicus [1]): -5%
Reduction (Rattus norvegicus [2]): 12%

O=C(OCc1nc(-c2ccc(F)cc2)oc1-c1ccsc1)c1cccnc1
Reduction (Rattus norvegicus [1]): 17%
Reduction (Rattus norvegicus [2]): 0%

CCOC(=O)Cc1nc(-c2ccc(C)cc2)oc1-c1cccs1
Reduction (Rattus norvegicus [1]): -14%
Reduction (Rattus norvegicus [2]): 9%

CCOC(=O)Cc1nc(-c2ccccc2)oc1-c1cccs1
Reduction (Rattus norvegicus [1]): 7%
Reduction (Rattus norvegicus [2]): 11%

O=C(O)Cc1nc(-c2ccc(Cl)c(Cl)c2)oc1-c1ccsc1
Reduction (Rattus norvegicus [1]): 34%
Reduction (Rattus norvegicus [2]): 9%

CCOC(=O)Cc1nc(-c2ccc(Cl)cc2)oc1-c1ccc(Br)s1
Reduction (Rattus norvegicus [1]): 20%
Reduction (Rattus norvegicus [2]): 0%

NC(=O)Cc1nc(-c2ccc(F)cc2)oc1-c1ccsc1
Reduction (Rattus norvegicus [1]): 13%
Reduction (Rattus norvegicus [2]): 19%

O=C(O)Cc1nc(-c2ccsc2)oc1-c1ccc(F)cc1
Reduction (Rattus norvegicus [1]): 31%
Reduction (Rattus norvegicus [2]): 13%

O=C(O)Cc1nc(-c2ccc(Br)cc2)oc1-c1ccccc1
Reduction (Rattus norvegicus [1]): -14%
Reduction (Rattus norvegicus [2]): 4%

O=C(O)Cc1nc(-c2ccccc2)oc1-c1ccsc1
Reduction (Rattus norvegicus [1]): 41%
Reduction (Rattus norvegicus [2]): 15%

COC(=O)Cc1nc(-c2ccc(Cl)cc2)oc1-c1ccsc1
Reduction (Rattus norvegicus [1]): 29%
Reduction (Rattus norvegicus [2]): 14%

CCN(CC)C(=O)Cc1nc(-c2ccc(F)cc2)oc1-c1ccsc1
Reduction (Rattus norvegicus [1]): 2%
Reduction (Rattus norvegicus [2]): -2%

CCOC(=O)Cc1nc(-c2ccc(C)cc2)oc1-c1ccsc1
Reduction (Rattus norvegicus [1]): 4%
Reduction (Rattus norvegicus [2]): 5%

CCOC(=O)Cc1nc(-c2ccc(C)cc2)oc1-c1ccccc1
Reduction (Rattus norvegicus [1]): -18%
Reduction (Rattus norvegicus [2]): 5%

CC(C)OC(=O)Cc1nc(-c2ccc(Cl)cc2)oc1-c1ccsc1
Reduction (Rattus norvegicus [1]): 29%
Reduction (Rattus norvegicus [2]): 9%

O=C(O)Cc1nc(-c2ccccc2)oc1-c1ccccc1
Reduction (Rattus norvegicus [1]): 20%
Reduction (Rattus norvegicus [2]): 6%

COc1ccc(-c2nc(CC(=O)O)c(-c3ccsc3)o2)cc1
Reduction (Rattus norvegicus [1]): 26%
Reduction (Rattus norvegicus [2]): 3%

CCCCCOC(=O)Cc1nc(-c2ccc(Cl)cc2)oc1-c1ccsc1
Reduction (Rattus norvegicus [1]): 45%
Reduction (Rattus norvegicus [2]): 19%

O=C(O)Cc1nc(-c2ccccc2Cl)oc1-c1ccsc1
Reduction (Rattus norvegicus [1]): 22%
Reduction (Rattus norvegicus [2]): 1%

CCCCOC(=O)Cc1nc(-c2ccc(Cl)cc2)oc1-c1ccsc1
Reduction (Rattus norvegicus [1]): 17%
Reduction (Rattus norvegicus [2]): 22%

CCOC(=O)Cc1nc(-c2ccc(F)cc2)oc1-c1cccs1
Reduction (Rattus norvegicus [1]): 31%
Reduction (Rattus norvegicus [2]): 17%

CCOC(=O)Cc1nc(-c2ccc(Cl)cc2)oc1-c1cccs1
Reduction (Rattus norvegicus [1]): -10%
Reduction (Rattus norvegicus [2]): 15%

OCc1nc(-c2ccc(F)cc2)oc1-c1ccsc1
Reduction (Rattus norvegicus [1]): -34%
Reduction (Rattus norvegicus [2]): -10%

CCCCNC(=O)Cc1nc(-c2ccc(F)cc2)oc1-c1ccsc1
Reduction (Rattus norvegicus [1]): 13%
Reduction (Rattus norvegicus [2]): -8%

CCOC(=O)Cc1nc(-c2ccc(F)cc2)oc1-c1ccccc1
Reduction (Rattus norvegicus [1]): -4%
Reduction (Rattus norvegicus [2]): 3%

O=C(O)Cc1nc(-c2ccc(Cl)cc2)oc1-c1ccccc1
Reduction (Rattus norvegicus [1]): 14%
Reduction (Rattus norvegicus [2]): 6%

O=C(O)Cc1nc(-c2ccc(F)cc2)oc1-c1cccs1
Reduction (Rattus norvegicus [1]): 27%
Reduction (Rattus norvegicus [2]): 17%

O=C(OCCc1nc(-c2ccc(F)cc2)oc1-c1ccsc1)c1cccnc1
Reduction (Rattus norvegicus [1]): 3%
Reduction (Rattus norvegicus [2]): -2%

CCOC(=O)Cc1nc(-c2ccc(F)cc2)oc1-c1ccc(F)cc1
Reduction (Rattus norvegicus [1]): 39%
Reduction (Rattus norvegicus [2]): 7%

CCOC(=O)Cc1nc(-c2ccc(OC)cc2)oc1-c1ccccc1
Reduction (Rattus norvegicus [1]): 15%
Reduction (Rattus norvegicus [2]): 0%

CCOC(=O)Cc1nc(-c2ccc(Cl)cc2)oc1-c1ccccc1
Reduction (Rattus norvegicus [1]): -12%
Reduction (Rattus norvegicus [2]): 7%

O=C(O)Cc1nc(-c2ccc(F)cc2)oc1-c1ccsc1
Reduction (Rattus norvegicus [1]): 39%
Reduction (Rattus norvegicus [2]): 23%

C=CCOC(=O)Cc1nc(-c2ccc(Cl)cc2)oc1-c1ccsc1
Reduction (Rattus norvegicus [1]): 39%
Reduction (Rattus norvegicus [2]): 11%

CCOC(=O)Cc1nc(-c2ccc(Br)cc2)oc1-c1ccccc1
Reduction (Rattus norvegicus [1]): -7%
Reduction (Rattus norvegicus [2]): 10%

Cc1ccc(-c2nc(CC(=O)O)c(-c3ccsc3)o2)cc1
Reduction (Rattus norvegicus [1]): 14%
Reduction (Rattus norvegicus [2]): 9%

CCOC(=O)CCc1nc(-c2ccc(Cl)cc2)oc1-c1ccsc1
Reduction (Rattus norvegicus [1]): 34%
Reduction (Rattus norvegicus [2]): 0%

CCOC(=O)Cc1nc(-c2ccccc2Cl)oc1-c1ccsc1
Reduction (Rattus norvegicus [1]): 15%
Reduction (Rattus norvegicus [2]): -5%

O=C(O)c1ncoc1-c1ccccc1
Reduction (Rattus norvegicus [1]): 11%
Reduction (Rattus norvegicus [2]): 2%

CCCCCCCCCCCCCCCCCCOC(=O)Cc1nc(-c2ccc(F)cc2)oc1-c1ccsc1
Reduction (Rattus norvegicus [1]): 26%
Reduction (Rattus norvegicus [2]): 18%

CCOC(=O)Cc1nc(-c2ccc(F)cc2)oc1-c1ccsc1
Reduction (Rattus norvegicus [1]): 41%
Reduction (Rattus norvegicus [2]): 19%

CCOC(=O)C(C)c1nc(-c2ccc(F)cc2)oc1-c1ccsc1 (configuration not stated)
Reduction (Rattus norvegicus [1]): 19%
Reduction (Rattus norvegicus [2]): 6%

CCOC(=O)Cc1nc(-c2ccsc2)oc1-c1ccc(F)cc1
Reduction (Rattus norvegicus [1]): 15%
Reduction (Rattus norvegicus [2]): 11%

CCOC(=O)Cc1nc(-c2ccc(OC)cc2)oc1-c1ccsc1
Reduction (Rattus norvegicus [1]): 0%
Reduction (Rattus norvegicus [2]): 4%

O=C(O)Cc1nc(-c2ccc(Cl)cc2)oc1-c1cccs1
Reduction (Rattus norvegicus [1]): 38%
Reduction (Rattus norvegicus [2]): 16%

O=C(Cc1nc(-c2ccc(Cl)cc2)oc1-c1ccsc1)OCc1cccnc1
Reduction (Rattus norvegicus [1]): 3%
Reduction (Rattus norvegicus [2]): 13%

NC(=O)Cc1nc(-c2ccccc2)oc1-c1ccsc1
Reduction (Rattus norvegicus [1]): 3%
Reduction (Rattus norvegicus [2]): 20%

CCOC(=O)c1nc(-c2ccccc2)oc1-c1ccccc1
Reduction (Rattus norvegicus [1]): -30%
Reduction (Rattus norvegicus [2]): 9%

O=C(O)Cc1nc(-c2ccccc2)oc1-c1cccs1
Reduction (Rattus norvegicus [1]): 28%
Reduction (Rattus norvegicus [2]): -4%

CCCCCCCCCCCCOC(=O)Cc1nc(-c2ccc(F)cc2)oc1-c1ccsc1
Reduction (Rattus norvegicus [1]): 34%
Reduction (Rattus norvegicus [2]): 18%

O=C(O)Cc1nc(-c2cccc(Cl)c2)oc1-c1ccsc1
Reduction (Rattus norvegicus [1]): 38%
Reduction (Rattus norvegicus [2]): 7%

CCOC(=O)Cc1nc(-c2ccc(Cl)cc2)oc1-c1ccc(F)cc1
Reduction (Rattus norvegicus [1]): 3%
Reduction (Rattus norvegicus [2]): 22%

CCOC(=O)Cc1nc(-c2cccc(Cl)c2)oc1-c1ccsc1
Reduction (Rattus norvegicus [1]): 61%
Reduction (Rattus norvegicus [2]): 8%

CC(C)OC(=O)Cc1nc(-c2ccc(F)cc2)oc1-c1ccsc1
Reduction (Rattus norvegicus [1]): 27%
Reduction (Rattus norvegicus [2]): 8%

O=C(O)CCc1nc(-c2ccc(Cl)cc2)oc1-c1ccsc1
Reduction (Rattus norvegicus [1]): 51%
Reduction (Rattus norvegicus [2]): 5%

O=C(O)Cc1nc(-c2ccc(Cl)cc2)oc1-c1ccsc1
Reduction (Rattus norvegicus [1]): 43%
Reduction (Rattus norvegicus [2]): 16%

CCOC(=O)Cc1nc(-c2ccc(Cl)c(Cl)c2)oc1-c1ccsc1
Reduction (Rattus norvegicus [1]): 17%
Reduction (Rattus norvegicus [2]): 14%

CCOC(=O)Cc1nc(-c2cc(OC)c(OC)c(OC)c2)oc1-c1ccccc1
Reduction (Rattus norvegicus [1]): -19%
Reduction (Rattus norvegicus [2]): 0%

O=C(Cc1nc(-c2ccc(Cl)cc2)oc1-c1ccsc1)OCC(O)CO (configuration not stated)
Reduction (Rattus norvegicus [1]): 43%
Reduction (Rattus norvegicus [2]): 15%

Cc1ccc(-c2oc(-c3ccc(Cl)cc3)nc2CC(=O)O)s1
Reduction (Rattus norvegicus [1]): -4%
Reduction (Rattus norvegicus [2]): 9%

CC(C(=O)O)c1nc(-c2ccc(F)cc2)oc1-c1ccsc1 (configuration not stated)
Reduction (Rattus norvegicus [1]): 40%
Reduction (Rattus norvegicus [2]): 6%

CCc1nc(-c2ccc(F)cc2)oc1-c1ccsc1
Reduction (Rattus norvegicus [1]): 20%
Reduction (Rattus norvegicus [2]): -4%

CCCCOC(=O)Cc1nc(-c2ccc(F)cc2)oc1-c1ccsc1
Reduction (Rattus norvegicus [1]): 19%
Reduction (Rattus norvegicus [2]): 20%

COC(=O)c1nc(-c2ccc(F)cc2)oc1-c1ccsc1
Reduction (Rattus norvegicus [1]): 16%
Reduction (Rattus norvegicus [2]): 5%

CCCCOC(=O)Cc1nc(-c2ccccc2)oc1-c1ccsc1
Reduction (Rattus norvegicus [1]): 21%
Reduction (Rattus norvegicus [2]): 15%

CCOC(=O)Cc1nc(-c2ccccc2)oc1-c1ccccc1
Reduction (Rattus norvegicus [1]): 6%
Reduction (Rattus norvegicus [2]): 13%

CCOC(=O)Cc1nc(-c2ccc(Cl)cc2)oc1-c1ccsc1
Reduction (Rattus norvegicus [1]): 47%
Reduction (Rattus norvegicus [2]): 16%

C=CCc1nc(-c2ccc(F)cc2)oc1-c1ccsc1
Reduction (Rattus norvegicus [1]): 3%
Reduction (Rattus norvegicus [2]): -2%

CCOC(=O)Cc1nc(-c2ccccc2)oc1-c1ccsc1
Reduction (Rattus norvegicus [1]): 41%
Reduction (Rattus norvegicus [2]): 15%

CCOC(=O)Cc1nc(-c2ccc(Cl)cc2)oc1-c1ccc(C)s1
Reduction (Rattus norvegicus [1]): 39%
Reduction (Rattus norvegicus [2]): 4%

CCNC(=O)Cc1nc(-c2ccc(F)cc2)oc1-c1ccsc1
Reduction (Rattus norvegicus [1]): 23%
Reduction (Rattus norvegicus [2]): -5%

NC(=O)Cc1nc(-c2ccc(Cl)cc2)oc1-c1ccsc1
Reduction (Rattus norvegicus [1]): 12%
Reduction (Rattus norvegicus [2]): 16%

OCCc1nc(-c2ccc(F)cc2)oc1-c1ccsc1
Reduction (Rattus norvegicus [1]): 1%
Reduction (Rattus norvegicus [2]): 4%

CCOC(=O)C(C)(C)Oc1ccc(Cl)cc1 [CLOFIBRATE]
Reduction (Rattus norvegicus [1]): 16%
Reduction (Rattus norvegicus [2]): 15%
